# Test results published in ChEMBL document CHEMBL1132294, “Derivatives of the new ring system indolo[1,2-c]benzo[1,2,3]triazine with potent antitumor and antimicrobial activity” (J Med Chem, 1999).
# What was measured:
# [1] = system: Mycobacterium tuberculosis; assay: Antibacterial activity was evaluated against Mycobacterium tuberculosis (clinical isolate 1104); format: functional
# Procedure, shortened: (§1)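 Broth microdilution in Middlebrook 7H9 with 0.5% glycerol and 10% OADC, containing serial concentrations of compound (diluted in medium from a DMSO solution). Plates were incubated 9 days at 37 °C, and viable bacteria were read by MTT. MIC is the mean of at least three separate experiments.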
# Candida parapsilosis [2] = assay: Antimycotic activity against Candida parapsilosis was evaluated. MIC was defined as compound concentration at which no macroscopic signs of fungal growth were detected.; format: functional; conditions: Lodderomyces parapsilosis
# Procedure, shortened: (§2)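 Yeast inocula from 30 h Sabouraud dextrose broth cultures at 37 °C, diluted to 5×10³ cells/mL. Dermatophyte inocula from 5-day cultures, homogenized and diluted to 0.05 OD₅₉₀/mL. Inocula added to medium with serial dilutions, incubated at 37 °C, read visually at 2 days (yeast) or 3 days (dermatophytes). Mean of at least three experiments.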
# IMR-32 = assay: Antitumor activity was evaluated against human neuroblastoma cell line IMR-32.; format: functional, cell-based
# Procedure, shortened: (§3)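 Solid-tumour and KB lines: exponentially growing cells seeded at 5×10⁴ cells/mL, allowed to adhere 16 h, then serial drug dilutions added. Viability by MTT after 4 days. Growth expressed as % of untreated controls, 50% inhibitory concentration by linear regression. Untreated cells undergo at least three rounds of multiplication.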
# CCRF-SB = assay: Antitumor activity was evaluated against leukemia cell line CCRF-SB(human acute B lymphoblastic leukemia).; format: functional, cell-based
# Procedure, shortened: (§4)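 Exponentially growing leukemia/lymphoma cells resuspended at 1×10⁵ cells/mL in RPMI with serial drug dilutions. Viability by MTT after 4 days at 37 °C. Concentration giving 50% growth inhibition versus untreated controls found by linear regression. Mean of at least three experiments.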
# Trichophyton benhamiae = assay: Antimycotic activity against Trichophyton mentagrophytes was evaluated. MIC was defined as compound concentration at which no macroscopic signs of fungal growth were detected.; format: functional, Arthroderma benhamiae; procedure, shortened: as §2
# L1210 = assay: Antitumor activity was evaluated against leukemia cell line L1210 (mouse leukemia).; format: functional, cell-based; procedure, shortened: as §4
# [3] = system: Mycolicibacterium smegmatis; assay: Antibacterial activity was evaluated against Mycobacterium smegmatis; format: functional
# Procedure, shortened: (§5)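 Mycobacterial suspension (turbidity of 1 McFarland standard, 10⁸ CFU/mL) added to Middlebrook 7H9 with 0.5% glycerol, 10% OADC and serial compound dilutions. Incubated at 37 °C, 1 day for M. smegmatis and M. fortuitum, 9 days for MAC. Viable mycobacteria counted by MTT. MIC given as mean of at least three separate experiments.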
# WIL2-NS = assay: Antitumor activity was evaluated against lymphoma cell line Wil2-NS (human splenic B lymphoblastoid cells).; format: functional, cell-based; procedure, shortened: as §4
# CHO-K1 = assay: Antitumor activity was evaluated against Chinese hamster ovary carcinoma cell line CHO-K1.; format: functional, cell-based; conditions: Cricetulus griseus; procedure, shortened: as §3
# Candida albicans = assay: Antimycotic activity against Candida albicans was evaluated as minimum inhibitory concentration of compound at which no macroscopic signs of fungal growth were detected; format: functional; procedure, shortened: as §2
# MOLT-4 = assay: Antitumor activity was evaluated against leukemia cell line MOLT-4(human acute T lymphoblastic leukemia); format: functional, cell-based; procedure, shortened: as §4
# Streptococcus = assay: Antibacterial activity was evaluated against streptococcus.; format: functional
# Procedure, shortened: (§6)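 Recent clinical isolates grown in nutrient broth, pH 7.2, inoculum 10³ bacterial cells/tube, with serial compound dilutions. […] Mean of at least three separate experiments.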
# Shigella = assay: Antibacterial activity was evaluated against shigella.; format: functional; procedure, shortened: as §6
# 5637 = assay: Antitumor activity was evaluated against human bladder carcinoma cell line 5637.; format: functional, cell-based; procedure, shortened: as §3
# Aspergillus fumigatus = assay: Antimycotic activity against Aspergillus fumigatus was evaluated as compound minimum inhibitory concentration at which no macroscopic signs of fungal growth were detected.; format: functional
# MT4 = assay: Antitumor activity was evaluated against leukemia cell line MT-4(human CD4+ T cells expressing the TAT gene of HTLV-1).; format: functional, cell-based; procedure, shortened: as §4
# HT-29 = assay: Antitumor activity was evaluated against human colon adenocarcinoma cell line HT-29.; format: functional, cell-based; procedure, shortened: as §3
# [4] = system: Mycolicibacterium fortuitum; assay: Antibacterial activity was evaluated against Mycobacterium fortuitum.; format: functional; procedure, shortened: as §5
# Candida tropicalis = assay: Antimycotic activity against Candida paratropicalis was evaluated. MIC was defined as compound concentration at which no macroscopic signs of fungal growth were detected.; format: functional; procedure, shortened: as §2
# Mycobacterium = assay: Antibacterial activity was evaluated against MAC (Mycobacterium Avium Complex ); format: functional; procedure, shortened: as §5
# ACHN = assay: Antitumor activity was evaluated against human renal adenocarcinoma cell line ACHN.; format: functional, cell-based; procedure, shortened: as §3
# HeLa = assay: Antitumor activity was evaluated against human cervix carcinoma cell line HeLa.; format: functional, cell-based; procedure, shortened: as §3
# Staphylococcus = assay: Antibacterial activity was evaluated against staphylococcus; format: functional; procedure, shortened: as §6
# Cryptococcus neoformans = assay: Antimycotic activity against Cryptococcus neoformans was evaluated. MIC was defined as compound concentration at which no macroscopic signs of fungal growth were detected.; format: functional; procedure, shortened: as §2
# [5] = system: Mycobacterium tuberculosis; assay: Antibacterial activity was evaluated against Mycobacterium tuberculosis (ATCC); format: functional; procedure, shortened: as §1
# Salmonella = assay: Antibacterial activity was evaluated against salmonella.; format: functional; procedure, shortened: as §6
# CCRF-CEM = assay: Antitumor activity was evaluated against leukemia cell line CCRF-CEM(human acute T lymphoblastic leukemia).; format: functional, cell-based
# Procedure, shortened: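 Exponentially growing leukemia/lymphoma cells resuspended at 1×10⁵ cells/mL in RPMI with serial drug dilutions. Viability by MTT after 4 days at 37 °C. Mean of at least three experiments.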
# Homo sapiens [6] = species: Homo sapiens; assay: In vitro Antiproliferative activity against peripheral blood lymphocytes (PBL) after stimulating PBL with PHA and then resuspending in IL-2-containing medium in the presence of compound.; format: functional
# Procedure, shortened: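 PBL from HIV-negative donors, isolated on Ficoll-Hypaque and rested overnight. Stimulated with PHA 2.5 μg/mL for 24 h, diluted to 1×10⁵ cells/mL in medium with PHA, IL-2 50 U/mL and compound. Viable cells counted after 6 days. Mean ±SD of three experiments.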
# Candida parapsilosis [7] = assay: Antimycotic activity against Candida parapsilosis was evaluated as compound concentration at which no macroscopic signs of fungal growth were detected; format: functional; conditions: Lodderomyces parapsilosis; procedure, shortened: as §2
# Homo sapiens [8] = species: Homo sapiens; assay: In vitro Antiproliferative activity against peripheral blood lymphocytes (PBL) by treating PBL with compound for 3 days, then stimulating with PHA and then resuspending in compound free medium.; format: functional; conditions: 72 h
# Procedure, shortened: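 Resting donor PBL held at 1×10⁶ cells/mL and treated with compound for up to 3 days, then washed. Stimulated with PHA for 24 h, diluted to 1×10⁵ cells/mL in drug-free medium with PHA and IL-2. Viability read after 6 days at 37 °C. Mean ±SD of three experiments.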
# Lymphoblastoid cell = assay: Cytotoxicity was evaluated against lymphoblastoid cell line.; format: functional; conditions: Homo sapiens
# KB [9] = assay: Antiproliferative activity against drug-resistant tumor cell line KBV20C.; format: functional, cell-based; conditions: Homo sapiens; procedure, shortened: as §3
# KB [10] = assay: Antiproliferative activity against drug-resistant tumor cell line KBwt.; format: functional, cell-based; conditions: Homo sapiens; procedure, shortened: as §3
# KB [11] = assay: Antiproliferative activity against drug-resistant tumor cell line KB7D.; format: functional, cell-based; conditions: Homo sapiens; procedure, shortened: as §3
# KB [12] = assay: Antiproliferative activity against drug-resistant tumor cell line KBCamp.; format: functional, cell-based; conditions: Homo sapiens; procedure, shortened: as §3
# KB [13] = assay: Antiproliferative activity against drug-resistant tumor cell line KBMDR.; format: functional, cell-based; conditions: Homo sapiens; procedure, shortened: as §3
Structure (SMILES),MIC [1],IC50 (IMR-32),IC50 (CCRF-SB),MIC (Trichophyton benhamiae),IC50 (L1210),MIC [3],IC50 (WIL2-NS),IC50 (CHO-K1),MIC (Candida albicans),IC50 (MOLT-4),MIC (Streptococcus),MIC (Shigella),IC50 5637,MIC (Aspergillus fumigatus),IC50 (MT4),IC50 (HT-29),MIC [4],MIC (Candida tropicalis),IC50 (ACHN),MIC (Cryptococcus neoformans),other results
O=Nc1c2ccccc2n2nnc3ccccc3c12,7.4 µM,3300 nM,7400 nM,9.4 µM,12000 nM,2.5 µM,4400 nM,45000 nM,19 µM,2300 nM,0.8 µM,25 µM,4200 nM,19 µM,1400 nM,50000 nM,> 5 µM,19 µM,12000 nM,3.1 µM,MIC (Candida parapsilosis [2]): 19 µM; MIC (Mycobacterium): 1.2 µM; IC50 (HeLa): 10000 nM; MIC (Staphylococcus): 0.8 µM; MIC [5]: 4.6 µM; MIC (Salmonella): 25 µM; IC50 (CCRF-CEM): 7000 nM
Cc1ccc2nnn3c4ccccc4c(N=O)c3c2c1,9.2 µM,2800 nM,700 nM,> 200 µM,1700 nM,> 5 µM,800 nM,6500 nM,> 200 µM,500 nM,0.8 µM,> 200 µM,1900 nM,> 200 µM,1300 nM,3100 nM,> 5 µM,> 200 µM,8700 nM,> 200 µM,CC50 (Homo sapiens [6]): 500 nM; MIC (Candida parapsilosis [7]): > 200 µM; CC50 (Homo sapiens [8]): 600 nM; MIC (Mycobacterium): 5 µM; IC50 (HeLa): 9500 nM; MIC (Staphylococcus): 0.4 µM; CC50 (Lymphoblastoid cell): 900 nM; MIC [5]: 9.3 µM; MIC (Salmonella): > 200 µM; IC50 (CCRF-CEM): 500 nM
O=Nc1c2cc(Cl)ccc2n2nnc3ccccc3c12,> 10 µM,800 nM,400 nM,> 200 µM,700 nM,> 5 µM,200 nM,1600 nM,> 200 µM,200 nM,0.8 µM,> 200 µM,300 nM,> 200 µM,500 nM,1300 nM,> 5 µM,> 200 µM,2600 nM,> 200 µM,IC50 (KB [9]): 2100 nM; IC50 (KB [10]): 1800 nM; CC50 (Homo sapiens [6]): 200 nM; MIC (Candida parapsilosis [7]): > 200 µM; IC50 (KB [11]): 1700 nM; CC50 (Homo sapiens [8]): 900 nM; IC50 (KB [12]): 1900 nM; MIC (Mycobacterium): 0.6 µM; IC50 (KB [13]): 1100 nM; IC50 (HeLa): 2700 nM; MIC (Staphylococcus): 0.4 µM; CC50 (Lymphoblastoid cell): 350 nM; MIC [5]: 4.7 µM; MIC (Salmonella): > 200 µM; IC50 (CCRF-CEM): 80 nM
O=Nc1c2ccccc2n2nnc3cc(Cl)ccc3c12,5.9 µM,2200 nM,2800 nM,50 µM,2400 nM,> 5 µM,800 nM,9300 nM,12 µM,1100 nM,0.4 µM,> 200 µM,2600 nM,6.2 µM,900 nM,35000 nM,> 5 µM,25 µM,7600 nM,1.6 µM,MIC (Candida parapsilosis [2]): 3 µM; MIC (Mycobacterium): 0.6 µM; IC50 (HeLa): 9200 nM; MIC (Staphylococcus): 0.4 µM; MIC [5]: 4.4 µM; MIC (Salmonella): > 200 µM; IC50 (CCRF-CEM): 1800 nM
COc1cccc2c1C(=O)c1c(O)c3c(c(O)c1C2=O)C[C@@](O)(C(=O)CO)C[C@@H]3O[C@H]1C[C@H](N)[C@H](O)[C@H](C)O1 [DOXORUBICIN],,10 nM,10 nM,> 2.5 µM,230 nM,,20 nM,400 nM,> 2.5 µM,30 nM,,,20 nM,> 2.5 µM,20 nM,50 nM,,> 2.5 µM,400 nM,> 2.5 µM,CC50 (Homo sapiens [6]): 40 nM; MIC (Candida parapsilosis [7]): > 2.5 µM; CC50 (Homo sapiens [8]): 90 nM; CC50 (Lymphoblastoid cell): 60 nM
